Neddyl block = cullin neddylation inhibition | P61081+Q13564 | TR-FRET cullin neddylation, biochemical | inhibition, % at 25 µM | 360,000 tested, 0.58% active | AID 651699; in the data active = inhibition above about 36%
Target sequence (P61081 whole entry, looked up): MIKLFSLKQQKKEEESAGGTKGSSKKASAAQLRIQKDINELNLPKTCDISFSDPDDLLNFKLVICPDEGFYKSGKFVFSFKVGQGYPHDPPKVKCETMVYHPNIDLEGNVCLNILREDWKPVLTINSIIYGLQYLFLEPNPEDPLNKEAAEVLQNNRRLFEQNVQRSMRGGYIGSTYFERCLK
Target sequence (Q13564 whole entry, looked up): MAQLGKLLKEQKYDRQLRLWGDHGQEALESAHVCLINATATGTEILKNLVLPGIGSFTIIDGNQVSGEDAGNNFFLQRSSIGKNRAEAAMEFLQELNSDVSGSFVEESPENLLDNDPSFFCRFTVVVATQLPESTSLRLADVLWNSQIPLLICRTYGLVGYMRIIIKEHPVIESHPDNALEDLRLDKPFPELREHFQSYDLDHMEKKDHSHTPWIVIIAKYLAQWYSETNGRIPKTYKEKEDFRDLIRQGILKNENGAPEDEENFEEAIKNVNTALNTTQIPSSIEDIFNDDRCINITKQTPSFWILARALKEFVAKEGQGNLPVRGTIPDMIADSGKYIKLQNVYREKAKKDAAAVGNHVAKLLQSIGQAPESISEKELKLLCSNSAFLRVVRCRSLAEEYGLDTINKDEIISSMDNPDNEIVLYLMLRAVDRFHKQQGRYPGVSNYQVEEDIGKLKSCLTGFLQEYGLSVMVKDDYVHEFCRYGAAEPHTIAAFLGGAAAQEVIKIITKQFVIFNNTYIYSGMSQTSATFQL
SR-BI DiI inh = mouse SR-BI HDL lipid transfer inhibition; Q61009; ldlA[mSR-BI] CHO cells, DiI-HDL uptake fluorescence, 3 h; inhibition, % at 12.5 µM; 320,000 tested, 0.96% active; AID 488896;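 active = mean replicate inhibition of at least 70% and a set share of replicates each scoring 70 or more; inconclusive = meets just one of the two criteria; inactive = fails both criteria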
SR-BI uptake up = SR-BI HDL lipid transfer activation. activation, % at 12.5 µM. 320,000 tested, 0.096% active. CHO ldlA[mSR-BI] cells, DiI-HDL uptake fluorescence, 3 h; 100 = double the neutral-control signal;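 active = mean replicate activation of at least 60% and every replicate at or above 60%; inconclusive = mean or all-replicate condition met, but not both; inactive = mean below 60% and not all replicates reaching 60%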
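Test system: SR-BI-overexpressing, LDLR-lacking CHO cells; Medium: Ham's F12 with 0.5% BSA, HEPES 25 mM, pH 7.4; Schedule: 3 h, 37 °C; Technique: bottom-read fluorescence, 550/595 nm.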
UBC13 polyUb = inhibitors of human UBC13 polyubiquitin chain formation; P61088; TR-FRET; inhibition, % at 20 µM; 330,000 tested, 0.47% active; AID 485273; in the data active = inhibition above about 45%, passing the limit was not always enough; inconclusive = no clear call, values can overlap the other calls
Casp3 counter = caspase-3 inhibition (UBC13 counter-screen); shares compounds with UBC13 polyUb; Recombinant caspase-3, Caspase-Glo 3/7 luminescence, 60 min; inhibition, % at 20 µM; 1,400 tested, 4% active; AID 488856;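 active = mean inhibition across replicates above about 26%, limit read from the data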
UBC13 confirm = human UBC13 polyubiquitin inhibition, confirmed. inhibition, % at 10 µM. shares compounds with UBC13 polyUb. 1,400 tested, 68% active. UBC13 polyubiquitination, TR-FRET, biochemical; in the data active = inhibition above about 45%; inconclusive = no clear call, values can overlap the other calls
DiI quench = DiI fluorescence quenching in cell-free counter-screen; shares compounds with SR-BI DiI inh; cell-free DiI-HDL fluorescence quenching, 30 min; AC50, µM (titrated, usually from 35 µM); 470 tested, 20% active;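 active = quenching, a falling signal, with AC50 below a set limit tied to the top valid dose, actives reach about 32 µM in these data; inconclusive = no clear call, values can overlap the other calls; inactive = rising signal, and the rest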
Neddyl conf = confirmation of human cullin neddylation inhibitors. AID 652217. TR-FRET cullin neddylation biochemical assay. shares compounds with Neddyl block. 1,800 tested, 13% active. calls only at 25 µM; in the data active = inhibition above about 40%;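 note: neddylation substrate is the cullin 1 ring ligase complex with SKP2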
Each line names hits and unclear results; the compound was inactive in the other large screens (follow-up assays come after a bar, where shown). The list is not random: actives were taken first. Their share in the collection is about 1.9%.

O=C1CCC(C(=O)NCc2ccccc2)N1 (stereo not given)	none
CCOc1ccccc1NC(=O)N1C2CCCC1CC(NC(=O)C1CC1)C2 (stereo not given)	none | DiI quench inactive
CCCCN(CC)CCCNC(=O)c1cc2c(=O)n(C)c3ccccc3c2n1C	Neddyl block 43.0, UBC13 polyUb 48.9 | Casp3 counter inactive | UBC13 confirm inactive | Neddyl conf inactive
CCOCCOC(=O)c1[nH]c2c(c1C)C(=O)CC(c1cccs1)C2 (stereo not given)	SR-BI DiI inh 75.2 | DiI quench inactive
O=C(COC(=O)c1cc(Cl)ccc1O)NC(=O)NCc1ccccc1	UBC13 polyUb 50 | Casp3 counter inactive | UBC13 confirm inconclusive
CS(=O)(=O)N1CCc2cc(-c3csc(NC(=O)Cc4ccccc4)n3)ccc21	SR-BI DiI inh inconclusive | DiI quench inactive
Cc1ccc(C)c(NC(=O)c2ccc3c(c2)N(Cc2ccc(F)cc2)C(=O)CS3=O)c1 (stereo not given)	none | DiI quench inactive
NC1=NC[C@@H](Cc2ccc(O)cc2)N1CCCCC1CCCCC1	UBC13 polyUb 66 | Casp3 counter inactive | UBC13 confirm inactive
COc1ccc(C(=O)NC2CCCCCC2)cc1S(=O)(=O)N1CCCc2ccccc21	none
Cc1cccc(C)c1OCc1cc(C(=O)N(Cc2nccn2C)C(C)C)no1	none
CC(=O)c1cccc(NC(=O)c2csc3c2CCCCC3)c1	none
Cc1cccc(NS(=O)(=O)c2ccc(C)c(C(=O)NCc3ccccn3)c2)c1	none
COc1ccc(NC(=O)c2ccc(-n3c(C)ccc3C)cc2)c(OC)c1	none
CCOc1ccccc1NC(=O)CN1CCC(C(=O)c2ccc(F)cc2)CC1	UBC13 polyUb 72.8 | Casp3 counter inactive | UBC13 confirm 77.8
CCOC(=O)/C=C/C(=O)OCC(=O)Nc1ccc([N+](=O)[O-])cc1	none (no result: SR-BI DiI inh, SR-BI uptake up)
C=CCN(CC=C)C(=O)COn1nnc2ccc(S(=O)(=O)N3CCOCC3)cc21	none | DiI quench inactive
Cc1ccc(S(=O)(=O)N2CCCCC2)cc1C(=O)OCC(=O)N1c2ccccc2NC(=O)C1(C)C	none
CCN(CC(=O)Nc1c(F)cccc1F)C(=O)c1ccc(S(=O)(=O)N2CCC(C)CC2)cc1	none
C=CCc1ccccc1OCC(O)CN1CCN(CCN2C(=O)c3cccc4cccc(c34)C2=O)CC1 (stereo not given)	UBC13 polyUb 59 | Casp3 counter inactive | UBC13 confirm 97
COc1ccc(N(C(=O)c2snc(C(N)=O)c2N)C(C(=O)NC2CCCC2)c2ccc3ncccc3c2)cc1 (stereo not given)	UBC13 polyUb 48.5 (no result: SR-BI DiI inh, SR-BI uptake up) | Casp3 counter inactive | UBC13 confirm 47.5
CCOc1ccc(/C=C/C2=CC(C)(C)NC(=S)N2)cc1	none
CCCCCCSc1cc(-c2nc3cc(C)ccn3c2NC2CCCCC2)ccc1OC	UBC13 polyUb 50.8 (not shown: Neddyl block) | Casp3 counter inactive | UBC13 confirm inactive
COc1ccc2c(C(=O)NCc3ccc4c(c3)OCO4)c(-c3ccc(S(C)(=O)=O)cc3)sc2c1	UBC13 polyUb inconclusive
COc1ccc(NC(=O)CN2CCN(CC(=O)Nc3ccc(OC)c(OC)c3)CC2)cc1	SR-BI DiI inh inconclusive | DiI quench inactive
C#CCOCCOCCOCCNc1nc(N2CCN(C(=O)CCCCCCCCCCNC(=O)Cn3cc(CCCCCN)nn3)CC2)nc(N2CCN(C(=O)CCCCCCCCCCNC(=O)[C@H]([C@@H](C)CC)n3cc(CCCCN=C(N)N)nn3)CC2)n1	SR-BI DiI inh 84, UBC13 polyUb 121 | Casp3 counter inactive | UBC13 confirm 124
O=C(CSc1ccc2nnc(-c3ccccn3)n2n1)Nc1ccccc1F	none
CCOc1cc2c(C#N)c(N3CCNCC3)nc(N)c2c(N)n1	UBC13 polyUb 63.3 | Casp3 counter inactive | UBC13 confirm 104.8
CCOc1ccc(NC(=O)c2ccc3c(c2)N(Cc2ccc(F)cc2)C(=O)CS3=O)cc1 (stereo not given)	none
O=C(NC1(C(F)(F)F)N=C2SCCN2C1=O)c1cccnc1 (stereo not given)	UBC13 polyUb 48 | Casp3 counter inactive | UBC13 confirm inactive
COC(=O)c1c(-c2ccc(S(C)(=O)=O)cc2)sc2ccc(OC)cc12	UBC13 polyUb 54.5 | Casp3 counter inactive | UBC13 confirm inactive
CSCCC(NC(=O)c1ccccc1Br)C(=O)NNC(=O)c1ccncc1 (stereo not given)	none
Cc1nn2c(nc(N3CCOCC3)c3ccccc32)c1C=C(C#N)C#N	UBC13 polyUb 47 (not shown: Neddyl block) | Casp3 counter inactive | UBC13 confirm 46
COc1ccc(CCC(=O)Nc2ccc(-c3noc(-c4ccc(OC)c(OC)c4)n3)cc2)cc1	SR-BI DiI inh 101.0 | DiI quench inactive
O=C(Cc1ccc(Br)cc1)OCC(=O)N1CCCCCC1	none
CN(C)CCNc1oc(COc2ccc(Cl)cc2Cl)nc1C#N	UBC13 polyUb 90.8 | Casp3 counter inactive | UBC13 confirm 97.6
CCCCCOC(=O)c1[nH]c2c(c1C)C(=O)CC(c1ccco1)C2 (stereo not given)	SR-BI DiI inh 79.6 | DiI quench inactive
CC(C)CC(C(=O)NC(C)(C)C)N(Cc1cccs1)C(=O)c1snc(C(N)=O)c1N (stereo not given)	UBC13 polyUb 65 | Casp3 counter inactive | UBC13 confirm 67
CC[C@@H](C)[C@@H]1CN([C@@H](CN2CCC[C@H]2CN2C(N)=NC[C@@H]2Cc2ccccc2)C(C)C)C(=N)N1CCCC1CCCC1	UBC13 polyUb 72.3 | Casp3 counter inactive | UBC13 confirm 76.0
CN1CCN(C2Cc3ccccc3Sc3cc(C(F)(F)F)ccc32)CC1 (stereo not given)	none (no result: Neddyl block, SR-BI DiI inh, SR-BI uptake up)
OC[C@H]1O[C@H](OC[C@H]2O[C@H](OC[C@H]3O[C@H](O[C@]4(CO)O[C@H](CO)[C@@H](O)[C@@H]4O)[C@H](O)[C@@H](O)[C@@H]3O)[C@H](O)[C@@H](O)[C@H]2O)[C@H](O)[C@@H](O)[C@H]1O	none
Cc1cc2ncc(Cl)nc2cc1C	none
O=C(c1ccc(-n2nc(C(F)(F)F)c3c2CCCC3)cc1)N1CCOCC1	SR-BI DiI inh 79.3 | DiI quench inactive
COc1ccc(OC)c(-c2nc(C(=O)NC3CCN(Cc4ccccc4)CC3)cc3c2[nH]c2ccccc23)c1	none
CCOc1ccccc1NC(=O)C(CC(C)C)NC(=O)C1CCC(C)CC1 (stereo not given)	SR-BI DiI inh 79.6 | DiI quench inactive
